{
  "source": "the RNAGym collection of RNA variant scans (doi:10.1126/science.aae0568)",
  "parents": {"B1": {"name": "tRNA (parent)", "chain": "GUUCCGUUGGCGUAAUGGUAACGCGUCUCCCUCCUAAGGAGAAGACUGCGGGUUCGAGUCCCGUACGGAACG"}},
  "note": "This sample holds only a part of the variants without activity.",
  "data": [
    {"variants_of": "B1", "test": "yeast fitness relative to wild type (ratio to wild type); higher = fitter; tRNA-Arg(CCU), competitive growth, 37 C, YPD", "in_short": "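Amplicons of the tRNA-Arg(CCU) gene were sequenced, 100-nucleotide paired-end, from the start population and from each end population of a pooled yeast competition. The competition, in six parallel replicates, lasted 24 hours in YPD at 37°C. Fitness relative to wild type was calculated from changes in genotype frequencies. Genotypes had to have ≥ 100 starting reads, and estimates < 0.5 were set to 0.5.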", "values": [
      {"variant": "GGUCCGUUGGCGUAAUGGUAGCGCGUCUCCCUCCUAAGGAGAAGACUGCGGGUUCGAGUCGCGUACGGAACG", "yeast fitness": "≤ 0.5"},
      {"variant": "GGUGCGUUGGCGUAAUGGUACCGCGUCUCCCUCCUAAGGAGAAGACUGCGGGUUCGAGUCCCGUACGGAACG", "yeast fitness": 0.725},
      {"variant": "GGUUCGUUGGCGUAAUGGUAACGCGUCUCCCUCCUAAGGAGAAGACUGCGGGUUCGAGUCCCGUGCGGAACG", "yeast fitness": 0.729},
      {"variant": "GGUACGUUGGCGUAAUGGUAACGCGUCUCCCUCCUAUGGAGAAGACUGCGGGUUCGAGUCCGGUACGGAACG", "yeast fitness": "≤ 0.5"},
      {"variant": "GGUCCGUUGGCGUAAUGGUAACGCGUCUCCCUCCUAAGGAGAAGACUGCGGGUUCGCGUCCAGUCCGGAACG", "yeast fitness": "≤ 0.5"},
      {"variant": "GGUCCGUUGGCGUAAUGGUAACGCGUCUCCCUCCUAAGGAGGAGACUGCGGGUUCGAGUCCCGUACGGAACG", "yeast fitness": 0.866},
      {"variant": "GGUUCCUUGGCGUAAUGGUAACGCGUCUCCCUCCUAAGGAGAAGACUGGGGGUUCGAGUCCCGUACGGAACG", "yeast fitness": "≤ 0.5"},
      {"variant": "GGUUCGUUGGCGUAAUGGUAACGCGUCUCCCUCCUAAGGAGAAGACUGCGGGUUCGAGUACCGUACGGAACG", "yeast fitness": "≤ 0.5"},
      {"variant": "GGUCCGUUGGCGUAAUGGUAACGCGUCUCCCUCCUUAGGAGAAGACUGCGGGUUCGAGUCCGAUACGGAACG", "yeast fitness": "≤ 0.5"},
      {"variant": "GGUACGUCGGCGUAACGGUAACGCGUCUCCCUCCUAAGGAGAAGACUGCGGGUUCGAGUCGCGUACGGAACG", "yeast fitness": "≤ 0.5"},
      {"variant": "GGUACGUUGGCGUAAUGGUAACGCGUCUCCCUCCUAAGGAGAUGACUGCGGGUUCGAGUCCCGUACGGAACG", "yeast fitness": 0.717},
      {"variant": "GGUUCCUUGGCGUAAUGGUAACGCGUCUCCGUCCUAAGGAGAAGACUGCGGGUUCGAGUCCCGUACGGAACG", "yeast fitness": "≤ 0.5"},
      {"variant": "GGUCCGUUGGCGUAAUGGUAACGCGUCUCCCUCCUAAGGAGAUGACCGCGGGUUCGAGUCCCGUACGGAACG", "yeast fitness": 0.731},
      {"variant": "GGUCCGUUGGCGUAAUGGUAUCGCGUCUCCCUCCUAAGGAGAAGACUGCGGGUUCGAGUCCCGUACGGAACG", "yeast fitness": 0.729},
      {"variant": "GGUCCGUUGGCGUAAUGGUAACGCGUCUCCCUCCUAAGGAGCAGACAGCGGGUUCGAGUCCCCUACGGAACG", "yeast fitness": 0.55},
      {"variant": "GGUGCGUUGGCGUAAUGGUAACGCGUCUCCAUCCUACGGAGAAGACUGCGGGUUCGGGUCCCGUACCGUACG", "yeast fitness": "≤ 0.5"},
      {"variant": "GGUUCGUUGGCGUAAUGGUAACGCGUCUCCCUCCUAAGGAGGAGACUGCGGGUUCGAGUCCCGUACGGAACG", "yeast fitness": 0.755},
      {"variant": "GGUCCGUUGGCGUAAUGGUAACGCGUCUCCCUCCUAAGGUGAAGACUGAGGGUUCGACUCCCCUACGGAACG", "yeast fitness": "≤ 0.5"},
      {"variant": "GGUCCGUUGGCGUAAUGGUAACGCGUCUCCCUCCUAAGGAGGAGACUGCGGGUUUGAGUCCCGUACGGAACG", "yeast fitness": "≤ 0.5"},
      {"variant": "GGUCCGUUGGCGUAAUGGUAACGCGUCUCCCUCCUAAGGAGAAGACUGCGGGUUCGAGUCCCGUUCGGAACG", "yeast fitness": 0.687},
      {"variant": "GGUCCGUUGGCGUAAUGGUAACGCGUCUCCCUCCUAAGGAGAAGACUGCGGGUUCGAGUCCCGUGCGGAACG", "yeast fitness": 1.11},
      {"variant": "GGUUCGUUGGCGUAAUGGUAAUGCGUUUCCCUCCUACGGAGAAGACUGCGGGUUCGAGUCCCGUACGGAACG", "yeast fitness": "≤ 0.5"},
      {"variant": "GGUCCGUUGGCGUAAUGGUAACGCGUCUCCCUCCUGAGGAGAAGACUGCGGGUUCGAGUCCCGUACGGAACG", "yeast fitness": 0.953},
      {"variant": "GGUCCGUUGGCGUAAUGGUAACGCGUCUCCCUCCUACGGAGAAGACUGCGGGUUCGAGUCUCGUACAGAACG", "yeast fitness": "≤ 0.5"},
      {"variant": "GGUCCGUUGGCGUAAUGGUAACGCGUCUCCCUCCUUAGGAGAAGACUGCGGGUUCGAGUCCCGUACACAACG", "yeast fitness": "≤ 0.5"},
      {"variant": "GGUCCGUUGGCGUAAUGGUAACGCGUCUCCCUCCUACGGAGAAGACUGGGGGUUCGAGUCCAGUACGGAACG", "yeast fitness": "≤ 0.5"},
      {"variant": "GGUCCGUUGGCGUAAUGGUAACGCGUCUCCCUCCUAAGGAGAAGUCUGCGGGUUCGAGUUCCGUACGGAACG", "yeast fitness": 0.549},
      {"variant": "GGUUCCUUGGCGUAAUGGUAAGGCCUCUCCCACCUAAGGAGAAGACUGCGGAUUCGAGCCAUGUACGGAACG", "yeast fitness": "≤ 0.5"},
      {"variant": "GGUCCGUUGGCGUAAUGGUAACGCGUCUCCCUCCUAAGGUGAAGAGUGCGGGUUCGAGUCCCGUACGGAACG", "yeast fitness": "≤ 0.5"},
      {"variant": "GGUCCGUUGGCGUAAUGGUAACGCGUCUCCCUCCUAAGGAGCAGACAGCGGGUUCGAGUCCCGUACGGAACG", "yeast fitness": 0.573},
      {"variant": "GGUCCGUUGGCGUAAUGGUAACGCGUCUCCCUCCUAAGGCGAAGACUGCGGGUUCGAGUCCCGUACGCAACG", "yeast fitness": 0.54},
      {"variant": "GGUCCGUUGGCGUAAUGGUAGCGCGUCUCCCUCCUAAGGAGAAGACCGCGGGUUCGAGUCCCGUACGGCACG", "yeast fitness": "≤ 0.5"},
      {"variant": "GGUCCGUUGGCGUAAUGGUAACGCGUCUCCCUCCUAAGGAGAAGACUGCGGGUUCGCGUCCCGUACGGAACG", "yeast fitness": 0.533},
      {"variant": "GGUUCGUUGGCGUAAUGGUAACGCGUCUCCCUCCUAAGGCGAAGACUGCGGGUUCGAGUCCCGUACGGAACG", "yeast fitness": 0.627},
      {"variant": "GGUCCGUUGGCGUAAUGGUAACGCGUCUCCCUCCUACGGAGAAGACUGUGGGUUCGAGUCCCGUACGGACCG", "yeast fitness": "≤ 0.5"},
      {"variant": "GGUUCGGUGGGGUACUGAUAACGCGUCCCCCUCCUAAGGAGAAGACUGCGGGUUUGAGUCCCGUACGGAACG", "yeast fitness": "≤ 0.5"},
      {"variant": "GGUUCGUUGGCGUAAUGGUAACGCGUCUCCCUCCUAAGGAGAAGACUGCGGGUUCGAGUCCCGUACGGAACG", "yeast fitness": 0.971},
      {"variant": "GGUCCGUUGGCGUAAUGGUAACGCGUCUCCCUCCUAAGGAGAAGCCUACGGGUUCGAGUCCCGUACGGAACG", "yeast fitness": 0.622}
    ]}
  ]
}
